Measured values reported in ChEMBL document CHEMBL4118021, “Studies of TAK1-centered polypharmacology with novel covalent TAK1 inhibitors” (Bioorg Med Chem, 2017).
One block for each compound: values may come before it. Activity calls are given as the source filed them. The calls are words filed in the database; no cut-off is given here.

How the values were obtained:
[1] = target: 80S Ribosome (Homo sapiens) (UniProt P08865+P42677+P62753+P15880+P23396+P61247+P62701+P22090+P46782+P62081+P62241+P46781+P46783+P62280+P25398+P62277+P62263+P62841+P62244+P62249+P08708+P62269+P39019+P60866+P63220+P62266+P62847+P62851+P62854+P62979+P62857+P62273+P62861+P39023+P36578+P46777+Q02878+P18124+P62424+P62917+P32969+P27635+P62906+P62913+P30050+P26373+P40429+P50914+P61313+P18621+Q07020+Q02543+P84098+P46778+P35268+P62829+P62750+P83731+P61254+P61353+P46776+P46779+P47914+P62888+P62899+P62910+P49207+P42766+P18077+Q9Y3U8+P83881+P61927+P61513+P63173+P62891+P62945+P05388+P05386); test: Binding affinity to RPL27 in human NCI-H358 cells at 1 uM by mass spectrometry based pull down assay; assay type: cell-based
[2] = target: Cancer-related nucleoside-triphosphatase (Homo sapiens) (UniProt Q9BSD7); test: Binding affinity to NTPCR in human NCI-H358 cells at 1 uM by mass spectrometry based pull down assay; assay type: cell-based
Cancer-related nucleoside-triphosphatase (Homo sapiens), sequence (Q9BSD7 whole entry): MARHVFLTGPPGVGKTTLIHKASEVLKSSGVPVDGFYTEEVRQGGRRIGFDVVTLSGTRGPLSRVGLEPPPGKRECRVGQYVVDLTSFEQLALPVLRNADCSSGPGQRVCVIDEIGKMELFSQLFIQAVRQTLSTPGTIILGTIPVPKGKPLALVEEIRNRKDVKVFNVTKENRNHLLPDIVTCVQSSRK

[3] = target: Glycogen synthase kinase-3 alpha (Homo sapiens) (UniProt P49840); test: Binding affinity to GSK3A in human NCI-H23 cells at 1 uM by mass spectrometry based pull down assay; assay type: cell-based
Glycogen synthase kinase-3 alpha (Homo sapiens), sequence (P49840 2-483 limits assumed): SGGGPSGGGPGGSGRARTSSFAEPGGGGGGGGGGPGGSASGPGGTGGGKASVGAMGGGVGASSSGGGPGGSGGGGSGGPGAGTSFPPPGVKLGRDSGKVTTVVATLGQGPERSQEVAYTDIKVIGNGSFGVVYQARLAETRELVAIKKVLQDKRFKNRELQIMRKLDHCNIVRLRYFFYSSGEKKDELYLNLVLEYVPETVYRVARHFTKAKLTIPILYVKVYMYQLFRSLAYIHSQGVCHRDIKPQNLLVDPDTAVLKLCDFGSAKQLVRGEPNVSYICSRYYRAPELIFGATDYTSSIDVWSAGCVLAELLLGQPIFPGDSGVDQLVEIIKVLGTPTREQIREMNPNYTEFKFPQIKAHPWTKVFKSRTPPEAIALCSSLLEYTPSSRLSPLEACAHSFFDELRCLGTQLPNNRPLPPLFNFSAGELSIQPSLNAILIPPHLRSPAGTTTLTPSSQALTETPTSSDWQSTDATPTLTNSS

[4] = target: Protein phosphatase 1G (Homo sapiens) (UniProt O15355); test: Binding affinity to PPM1G in human NCI-H23 cells at 1 uM by mass spectrometry based pull down assay; assay type: cell-based
[5] = target: AP2-associated protein kinase 1 (Homo sapiens) (UniProt Q2M2I8); test: Binding affinity to AAK1 in human NCI-H358 cells at 1 uM by mass spectrometry based pull down assay; assay type: cell-based
Summary of the method: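 NCI-H23 or NCI-H358 cells were grown and lysed. Lysates were incubated overnight at 4 °C with 1 μM biotinylated covalent probe or DMSO, then pulled down on streptavidin beads. Proteins were run on polyacrylamide gels and stained with Coomassie. Bands were excised, digested and identified by mass spectrometry.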

[6] = target: Citrate synthase, mitochondrial (Homo sapiens) (UniProt O75390); test: Binding affinity to CS in human NCI-H23 cells at 1 uM by mass spectrometry based pull down assay; assay type: cell-based
Citrate synthase, mitochondrial (Homo sapiens), sequence (O75390 whole entry): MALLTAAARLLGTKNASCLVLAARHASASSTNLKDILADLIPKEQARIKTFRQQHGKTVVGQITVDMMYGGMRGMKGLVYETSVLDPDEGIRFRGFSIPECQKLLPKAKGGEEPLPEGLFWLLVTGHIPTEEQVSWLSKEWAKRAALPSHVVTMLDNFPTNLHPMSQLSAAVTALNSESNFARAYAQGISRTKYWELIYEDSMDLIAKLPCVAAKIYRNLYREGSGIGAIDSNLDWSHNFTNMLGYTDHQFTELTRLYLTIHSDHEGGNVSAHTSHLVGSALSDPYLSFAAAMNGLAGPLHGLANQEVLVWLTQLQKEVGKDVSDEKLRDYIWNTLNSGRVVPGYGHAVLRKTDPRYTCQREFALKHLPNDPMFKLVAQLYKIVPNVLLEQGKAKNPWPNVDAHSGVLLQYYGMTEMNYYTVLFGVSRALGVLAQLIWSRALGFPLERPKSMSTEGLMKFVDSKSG

[7] = target: Tubulin alpha-1A chain (Homo sapiens) (UniProt Q71U36); test: Binding affinity to TUBA1A in human NCI-H23 cells at 1 uM by mass spectrometry based pull down assay; assay type: cell-based
Tubulin alpha-1A chain (Homo sapiens), sequence (Q71U36 whole entry, looked up): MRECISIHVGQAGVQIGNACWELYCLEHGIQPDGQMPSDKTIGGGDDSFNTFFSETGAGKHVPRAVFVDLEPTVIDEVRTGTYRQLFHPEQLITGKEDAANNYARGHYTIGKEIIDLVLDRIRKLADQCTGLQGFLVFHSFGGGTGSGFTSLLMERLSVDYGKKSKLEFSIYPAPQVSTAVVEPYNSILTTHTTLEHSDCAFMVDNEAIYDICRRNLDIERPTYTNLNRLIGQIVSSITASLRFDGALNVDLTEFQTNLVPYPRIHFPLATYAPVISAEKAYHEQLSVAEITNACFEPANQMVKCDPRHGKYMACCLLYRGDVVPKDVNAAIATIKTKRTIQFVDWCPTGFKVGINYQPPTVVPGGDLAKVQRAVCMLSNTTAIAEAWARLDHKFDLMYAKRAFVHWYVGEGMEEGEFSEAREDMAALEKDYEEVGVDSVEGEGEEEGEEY

[8] = target: Beclin-1 (Homo sapiens) (UniProt Q14457); test: Binding affinity to BECN1 in human NCI-H358 cells at 1 uM by mass spectrometry based pull down assay; assay type: cell-based
[9] = system: NCI-H23; test: Binding affinity to PSMA7 in human NCI-H23 cells at 1 uM by mass spectrometry based pull down assay; assay type: cell-based
[10] = target: Actin-related protein 2/3 complex subunit 5 (Homo sapiens) (UniProt O15511); test: Binding affinity to ARPC5 in human NCI-H358 cells at 1 uM by mass spectrometry based pull down assay; assay type: cell-based
[11] = target: Ribosomal protein S6 kinase alpha-3 (Homo sapiens) (UniProt P51812); test: Binding affinity to RPS6KA3 in human NCI-H23 cells at 1 uM by mass spectrometry based pull down assay; assay type: cell-based
[12] = target: Large ribosomal subunit protein bL19m (Homo sapiens) (UniProt P49406); test: Binding affinity to MRPL19 in human NCI-H23 cells at 1 uM by mass spectrometry based pull down assay; assay type: cell-based
[13] = target: Cyclin-dependent kinase 5 (Homo sapiens) (UniProt Q00535); test: Binding affinity to CDK5 in human NCI-H23 cells at 1 uM by mass spectrometry based pull down assay; assay type: cell-based
Cyclin-dependent kinase 5 (Homo sapiens), sequence (Q00535 whole entry, looked up): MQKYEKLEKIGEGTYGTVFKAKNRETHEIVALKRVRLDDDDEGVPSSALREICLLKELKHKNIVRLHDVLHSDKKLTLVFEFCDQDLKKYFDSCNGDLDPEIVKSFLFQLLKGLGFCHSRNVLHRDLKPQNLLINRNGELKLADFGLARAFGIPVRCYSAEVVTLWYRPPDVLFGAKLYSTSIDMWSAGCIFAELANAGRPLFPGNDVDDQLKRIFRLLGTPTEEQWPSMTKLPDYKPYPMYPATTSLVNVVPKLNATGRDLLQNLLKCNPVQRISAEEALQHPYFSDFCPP

[14] = target: Dolichyl-diphosphooligosaccharide--protein glycosyltransferase subunit 1 (Homo sapiens) (UniProt P04843); test: Binding affinity to RPN1 in human NCI-H23 cells at 1 uM by mass spectrometry based pull down assay; assay type: cell-based
Dolichyl-diphosphooligosaccharide--protein glycosyltransferase subunit 1 (Homo sapiens), sequence (P04843 whole entry): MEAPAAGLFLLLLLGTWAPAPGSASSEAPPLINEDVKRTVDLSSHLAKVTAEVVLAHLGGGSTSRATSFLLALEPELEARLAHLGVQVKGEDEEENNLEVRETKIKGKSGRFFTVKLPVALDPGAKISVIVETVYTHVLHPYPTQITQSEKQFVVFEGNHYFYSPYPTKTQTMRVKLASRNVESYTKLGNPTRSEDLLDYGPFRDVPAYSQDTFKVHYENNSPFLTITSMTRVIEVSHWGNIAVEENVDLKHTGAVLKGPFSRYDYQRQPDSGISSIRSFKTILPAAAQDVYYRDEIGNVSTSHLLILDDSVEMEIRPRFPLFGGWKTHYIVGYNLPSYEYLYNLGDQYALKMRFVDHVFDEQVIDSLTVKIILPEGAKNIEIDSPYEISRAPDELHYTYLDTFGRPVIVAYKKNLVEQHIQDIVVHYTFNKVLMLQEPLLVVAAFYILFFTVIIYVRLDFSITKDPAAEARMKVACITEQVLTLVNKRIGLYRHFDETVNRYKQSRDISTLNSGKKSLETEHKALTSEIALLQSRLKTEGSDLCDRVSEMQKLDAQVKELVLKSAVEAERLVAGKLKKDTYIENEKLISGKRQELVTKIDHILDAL

[15] = target: T1, Dual specificity mitogen-activated protein kinase kinase 3 (Homo sapiens) (UniProt P46734); test: Binding affinity to MAP2K3 in human NCI-H358 cells at 1 uM by mass spectrometry based pull down assay; assay type: cell-based
T1 sequence (whole entry): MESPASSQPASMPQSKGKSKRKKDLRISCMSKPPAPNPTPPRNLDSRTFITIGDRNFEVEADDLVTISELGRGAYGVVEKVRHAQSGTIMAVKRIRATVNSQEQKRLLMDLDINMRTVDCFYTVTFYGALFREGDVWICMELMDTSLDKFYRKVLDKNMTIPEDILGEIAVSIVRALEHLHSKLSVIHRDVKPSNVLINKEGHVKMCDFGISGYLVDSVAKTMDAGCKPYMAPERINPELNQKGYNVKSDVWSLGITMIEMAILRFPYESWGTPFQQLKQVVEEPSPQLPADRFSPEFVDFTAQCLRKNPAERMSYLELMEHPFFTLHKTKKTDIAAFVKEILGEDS

[16] = target: Moesin (Homo sapiens) (UniProt P26038); test: Binding affinity to MSN in human NCI-H358 cells at 1 uM by mass spectrometry based pull down assay; assay type: cell-based
[17] = target: Tyrosine-protein kinase Yes (Homo sapiens) (UniProt P07947); test: Binding affinity to YES1 in human NCI-H358 cells at 1 uM by mass spectrometry based pull down assay; assay type: cell-based
[18] = target: Activated CDC42 kinase 1 (Homo sapiens) (UniProt Q07912); test: Inhibition of ACK in human SKCO1 cells at 1 uM after 4 hrs using biotin labeled TVSVAVKCLKPDVLSQPEAMDDFIR probe by mass-spectrometric analysis relative to control; assay type: cell-based
Activated CDC42 kinase 1 (Homo sapiens), sequence (Q07912 whole entry, looked up, the tested form may be a part): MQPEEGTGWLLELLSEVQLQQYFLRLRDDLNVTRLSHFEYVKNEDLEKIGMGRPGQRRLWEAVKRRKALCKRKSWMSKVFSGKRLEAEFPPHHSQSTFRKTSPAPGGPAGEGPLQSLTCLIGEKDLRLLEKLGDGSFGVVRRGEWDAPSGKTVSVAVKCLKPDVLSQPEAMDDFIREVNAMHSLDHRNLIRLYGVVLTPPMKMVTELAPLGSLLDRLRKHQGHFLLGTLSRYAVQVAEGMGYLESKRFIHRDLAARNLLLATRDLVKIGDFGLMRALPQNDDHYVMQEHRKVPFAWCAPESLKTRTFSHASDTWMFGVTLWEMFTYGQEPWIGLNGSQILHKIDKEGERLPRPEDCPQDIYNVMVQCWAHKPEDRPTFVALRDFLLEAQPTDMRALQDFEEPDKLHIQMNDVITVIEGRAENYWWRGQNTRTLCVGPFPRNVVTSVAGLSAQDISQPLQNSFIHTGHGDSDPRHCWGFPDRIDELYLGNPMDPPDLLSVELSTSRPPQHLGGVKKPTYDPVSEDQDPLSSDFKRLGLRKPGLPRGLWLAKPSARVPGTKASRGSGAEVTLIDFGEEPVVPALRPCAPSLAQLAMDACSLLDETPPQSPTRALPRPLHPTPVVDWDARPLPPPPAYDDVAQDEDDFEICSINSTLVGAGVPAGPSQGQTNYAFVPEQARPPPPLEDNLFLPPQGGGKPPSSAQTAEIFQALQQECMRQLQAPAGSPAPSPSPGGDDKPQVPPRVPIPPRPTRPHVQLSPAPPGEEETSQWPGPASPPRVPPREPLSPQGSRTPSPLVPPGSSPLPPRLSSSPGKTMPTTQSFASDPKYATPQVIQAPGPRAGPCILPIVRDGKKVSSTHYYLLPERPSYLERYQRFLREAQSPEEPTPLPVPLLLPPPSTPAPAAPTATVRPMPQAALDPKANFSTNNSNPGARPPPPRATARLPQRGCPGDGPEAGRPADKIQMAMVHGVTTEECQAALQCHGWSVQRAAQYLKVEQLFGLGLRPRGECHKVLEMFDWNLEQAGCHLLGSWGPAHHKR

[19] = target: Vascular endothelial growth factor receptor 1 (Homo sapiens) (UniProt P17948); test: Inhibition of human FLT1 (781 to 1239 residues) expressed in bacterial expression system assessed as enzyme activity at 1 uM by KINOMEScan assay relative to control; set-up: scale not given: the % may be the effect or the level left
Summary of the method: (§1)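 In vitro ATP-site competition binding assay across a panel of 456 kinases, with compound tested at 1 and 10 μM.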

[20] = target: Dual specificity mitogen-activated protein kinase kinase 2 (Homo sapiens) (UniProt P36507); test: Inhibition of full length human MEK2 (1 to 400 residues) expressed in mammalian expression system assessed as enzyme activity at 10 uM by KINOMEScan assay relative to control; set-up: scale not given: the % may be the effect or the level left
Dual specificity mitogen-activated protein kinase kinase 2 (Homo sapiens), sequence (P36507 whole entry, the tested form may be a part): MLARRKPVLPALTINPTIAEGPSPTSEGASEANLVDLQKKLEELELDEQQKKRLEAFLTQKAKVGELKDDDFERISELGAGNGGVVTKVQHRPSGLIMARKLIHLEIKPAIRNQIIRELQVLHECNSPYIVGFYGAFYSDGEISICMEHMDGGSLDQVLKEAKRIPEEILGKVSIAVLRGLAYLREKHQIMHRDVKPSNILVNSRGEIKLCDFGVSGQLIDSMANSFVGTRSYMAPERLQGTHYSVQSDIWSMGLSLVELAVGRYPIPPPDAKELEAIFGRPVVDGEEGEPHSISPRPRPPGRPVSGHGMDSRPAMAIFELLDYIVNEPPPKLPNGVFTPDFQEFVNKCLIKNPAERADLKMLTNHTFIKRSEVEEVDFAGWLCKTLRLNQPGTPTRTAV
Summary of the method: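 In vitro ATP-site competition binding assay (KinomeScan) across a panel of 456 kinases. Compound was tested at 1 and 10 μM. The read-out is the binding inhibition score relative to control.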

[21] = target: Mast/stem cell growth factor receptor Kit (Homo sapiens) (UniProt P10721); test: Inhibition of human KIT (571 to 952 residues) expressed in bacterial expression system assessed as enzyme activity at 10 uM by KINOMEScan assay relative to control; set-up: scale not given: the % may be the effect or the level left; summary of the method: as §1
Mast/stem cell growth factor receptor Kit (Homo sapiens), sequence (P10721 whole entry, the tested form may be a part): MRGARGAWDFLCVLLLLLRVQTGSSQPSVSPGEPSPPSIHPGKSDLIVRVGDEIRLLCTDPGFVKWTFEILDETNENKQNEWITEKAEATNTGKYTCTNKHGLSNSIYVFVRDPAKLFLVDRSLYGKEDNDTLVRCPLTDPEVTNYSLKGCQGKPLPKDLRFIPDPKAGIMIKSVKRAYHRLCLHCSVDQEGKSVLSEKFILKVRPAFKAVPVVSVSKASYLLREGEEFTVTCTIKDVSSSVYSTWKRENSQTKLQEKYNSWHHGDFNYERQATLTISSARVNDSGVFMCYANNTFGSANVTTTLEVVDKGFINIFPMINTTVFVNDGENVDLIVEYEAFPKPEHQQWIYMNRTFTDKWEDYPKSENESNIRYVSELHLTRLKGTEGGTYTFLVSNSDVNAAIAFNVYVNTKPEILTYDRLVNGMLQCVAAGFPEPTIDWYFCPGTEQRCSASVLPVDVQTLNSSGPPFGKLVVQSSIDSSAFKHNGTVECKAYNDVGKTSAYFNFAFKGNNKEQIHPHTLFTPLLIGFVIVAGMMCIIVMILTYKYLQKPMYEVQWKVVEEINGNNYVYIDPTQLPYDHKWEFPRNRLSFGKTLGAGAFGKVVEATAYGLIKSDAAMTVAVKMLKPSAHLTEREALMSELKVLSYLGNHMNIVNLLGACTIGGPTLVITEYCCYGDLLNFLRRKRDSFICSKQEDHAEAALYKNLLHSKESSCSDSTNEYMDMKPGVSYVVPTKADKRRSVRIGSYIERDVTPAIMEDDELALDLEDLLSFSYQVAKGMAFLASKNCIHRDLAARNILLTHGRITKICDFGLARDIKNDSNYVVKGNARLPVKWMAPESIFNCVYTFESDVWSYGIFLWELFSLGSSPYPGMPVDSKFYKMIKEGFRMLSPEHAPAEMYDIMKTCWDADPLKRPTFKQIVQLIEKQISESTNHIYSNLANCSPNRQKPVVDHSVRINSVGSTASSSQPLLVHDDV

- Activity [1]: Active
- Activity [2]: Active
- Activity [3]: Active
- Activity [4]: Active
- Activity [5]: Active
- Activity [6]: Active
- Activity [7]: Active
- Activity [8]: Active
- Activity [10]: Active
- Activity [11]: Active
- Activity [12]: Active
- Activity [13]: Active
- Activity [14]: Active
- Activity [15]: Active
- Activity [16]: Active
- Activity [17]: Active
Structure (SMILES): C=CC(=O)Nc1ccccc1Nc1nc(Nc2ccc(N3CCN(CCOCCOCCOCCNC(=O)CCCC[C@@H]4SC[C@@H]5NC(=O)N[C@@H]54)CC3)cc2)ncc1Cl
- Activity [9]: Active

Structure (SMILES): C=CC(=O)Nc1ccccc1Nc1nc(Nc2ccc(N3CCN(C)CC3)cc2)ncc1Cl
- inhibition [18]: 45.1%

Structure (SMILES): COc1cc(O)c2c(c1)/C=C/C[C@H](O)[C@H](O)C(=O)/C=C\C[C@H](C)OC2=O
- Activity [19]: 16%
- Activity [20]: 0.05%
- Activity [21]: 0.6%
